Source: ChEMBL document CHEMBL1125592, “Calcium channel blocking and positive inotropic activities of ethyl 5-cyano-1,4-dihydro-6-methyl-2-[(phenylsulfonyl)methyl]-4-aryl-3- pyridine-carboxylate and analogues. Synthesis and structure-activity relationships” (J Med Chem, 1991)
Activity calls are given as the source filed them. No cut-off for these calls is given here.

What was measured:
[1] = target: Voltage-gated L-type calcium channel (Rattus norvegicus, UniProt P22002+Q02485+P27732); experiment: Affinity to bind dihydropyridine receptor (DHP receptor) by inhibiting the radioligand [3H]nitrendipine; format: protein assay
In short: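 [3H]nitrendipine displacement, rat brain cortical membranes. Each compound first screened at 1000 nM; if inhibition exceeded 40%, a four- to seven-point curve with unlabeled compound was run. IC50 generally mean of two experiments, each in triplicate. ">1000 nM" means under 40% inhibition of control binding at 1000 nM.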

Rattus norvegicus [2] = species on record: Rattus norvegicus; experiment: Cardiovascular activity in isolated rat heart, concentration producing 25% increase in CF (cardiac flow).; format: functional
In short: (§1)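 Isolated Langendorff-perfused rat heart. Coronary flow (CF), LV +dP/dtmax and heart rate recorded during exposure to test agent. Value is the concentration giving a 25% rise in CF or in LV +dP/dtmax, mean ± SE. At least two hearts per compound.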

Rattus norvegicus [3] = species on record: Rattus norvegicus; experiment: Cardiovascular activity in isolated rat heart, concentration producing 25% increase in LV + dP/dtmax.; format: functional; in short: as §1

| SMILES | IC50 [1] [nM] | EC25 (Rattus norvegicus [2]) | EC25 (Rattus norvegicus [3]) |
| --- | --- | --- | --- |
| CCOC(=O)C1=C(C)N=C(CSc2ccccc2C)/C(=C(/O)OCC)C1c1ccccc1C(F)(F)F (stereo not given) | 49 | – | – |
| CC1=C(C#N)C(c2ccccc2C(F)(F)F)/C(=C(\O)OCCO)C(C[S+]([O-])c2ccccc2)=N1 (stereo not given) | 1000 | – | – |
| CCO/C(O)=C1\C(C[S+]([O-])c2ccccc2)=NC(C)=C(C#N)C1c1ccco1 (stereo not given) | > 1000 | – | – |
| C=CCO/C(O)=C1\C(CSc2ccccc2)=NC(C)=C(C#N)C1c1ccccc1C(F)(F)F (stereo not given) | 580 | – | – |
| CCO/C(O)=C1\C(CSc2ccccc2F)=NC(C)=C(C#N)C1c1ccccc1C(F)(F)F (stereo not given) | 267 | – | – |
| CCO/C(O)=C1\C(CSc2ccncc2)=NC(C)=C(C#N)C1c1ccccc1C(F)(F)F (stereo not given) | 1000 | – | – |
| CCOC(=O)C1=C(C[S+]([O-])c2ccccc2)N(C)C(C)=C(C#N)C1c1ccccc1C(F)(F)F (stereo not given) | > 1000 | – | – |
| CCOC(=O)C1=C(C[S+]([O-])c2ccccc2)NC(C)=C(C#N)C1c1ccccc1C(F)(F)F (stereo in doubt; 29a) | 1600 | – | 0.12 µM |
| CCOC(=O)C1=C(C)N=C(C[S+]([O-])c2ccncc2)/C(=C(/O)OCC)C1c1ccccc1C(F)(F)F (stereo not given) | 37.4 | – | – |
| CCO/C(O)=C1\C(C[S+]([O-])c2ccc(Cl)cc2)=NC(C)=C(C#N)C1c1ccccc1C(F)(F)F (stereo not given) | > 1000 | – | – |
| CCOC(=O)C1=C(C)N=C(CSc2ccccc2)/C(=C(/O)OCC)C1c1ccccc1C(F)(F)F (stereo not given) | 1.6 | – | – |
| CCOC(=O)C1=C(C[S+]([O-])c2ccccc2)N(CCN(CC)CC)C(C)=C(C#N)C1c1ccccc1C(F)(F)F (stereo not given) | > 1000 | 0.5 µM | 0.33 µM |
| CCO/C(O)=C1\C(CS(=O)(=O)c2ccc(OC)cc2)=NC(C)=C(C#N)C1c1ccccc1C(F)(F)F (stereo not given) | 109 | 0.3 µM | inactive |
| CCO/C(O)=C1\C(CSc2ccncc2)=NC(C)=C(C#N)C1c1cccc(Cl)c1Cl (stereo not given) | 1400 | – | – |
| CCO/C(O)=C1\C(C[S+]([O-])c2ccccc2)=NC(C)=C(C#N)C1c1ccccc1 (stereo not given) | > 1000 | – | – |
| CCO/C(O)=C1\C(C[S+]([O-])c2ccncc2)=NC(C)=C(C#N)C1c1ccccc1C(F)(F)F (stereo not given) | 1100 | inactive | 1.2 µM |
| CCO/C(O)=C1\C(C[S+]([O-])c2ccc(NC(C)=O)cc2)=NC(C)=C(C#N)C1c1ccccc1C(F)(F)F (stereo not given) | > 1000 | – | – |
| CCO/C(O)=C1\C(CSc2ccccc2Cl)=NC(C)=C(C(=O)OC)C1c1ccccc1C(F)(F)F (stereo not given) | 36 | – | – |
| CCO/C(O)=C1\C(CSc2ccccc2)=NC(C)=C(C#N)C1c1ccccn1 (stereo not given) | > 1000 | – | – |
| CCOC(=O)C1=C(C)N=C(C[S+]([O-])c2ccc(OC)cc2)/C(=C(/O)OCC)C1c1ccccc1C(F)(F)F (stereo in doubt; 8a) | 21 | – | – |

| SMILES | IC50 [1] [nM] | EC25 (Rattus norvegicus [2]) | EC25 (Rattus norvegicus [3]) |
| --- | --- | --- | --- |
| CCO/C(O)=C1\C(C[S+]([O-])c2ccccc2)=NC(C)=C(C#N)C1C1CCCCC1 (stereo not given) | > 1000 | – | – |
| CCO/C(O)=C1\C(C(C)S(=O)(=O)c2ccccc2)=NC2=C(C(=O)CCC2)C1c1ccccc1C(F)(F)F (stereo not given) | – | 1.4 µM | <0.1 µM |
| CCO/C(O)=C1\C(CSc2ccncc2)=NC(C)=C(C#N)C1c1ccccn1 (stereo not given) | > 1000 | – | – |
| CCO/C(O)=C1\C(C[S+]([O-])c2ccccn2)=NC(C)=C(C#N)C1c1ccccc1C(F)(F)F (stereo not given) | 1900 | – | – |
| CCO/C(O)=C1\C(CS(=O)(=O)c2ccccc2)=NC(C)=C(C#N)C1c1cccc[n+]1[O-] (stereo not given) | > 1000 | – | – |
| CCOC(=O)C1=C(CS(=O)(=O)c2ccccc2)N(C)C2=C(C(=O)CCC2)C1c1ccccc1C(F)(F)F (stereo not given) | – | 0.18 µM | <0.1 µM |
| CCO/C(O)=C1\C(CSc2ccc(OC)cc2)=NC(C)=C(C#N)C1c1ccccc1C(F)(F)F (stereo not given) | 71 | – | – |
| CCOC(=O)C1=C(C[S+]([O-])c2ccccc2)NC(C)=C(C#N)C1c1cccc([N+](=O)[O-])c1 (stereo in doubt; 32a) | > 1000 | – | 2.5 µM |
| CCOC(=O)C1=C(C)N=C(CSc2ccccc2)/C(=C(/O)OCC)C1c1cccnc1 (stereo not given) | 523 | – | – |
| CCCCc1ccc(SCC2=NC(C)=C(C#N)C(c3ccccc3C(F)(F)F)/C2=C(\O)OCC)c(C)c1 (stereo not given) | > 1000 | – | – |
| CC1=C(C#N)C(c2ccccc2C(F)(F)F)/C(=C(\O)OCCN2CCOCC2)C(C[S+]([O-])c2ccccc2)=N1 (stereo not given) | > 1000 | – | – |
| CCO/C(O)=C1\C(CS(=O)(=O)c2ccncc2)=NC(C)=C(C#N)C1c1cccc(Cl)c1Cl (stereo not given) | 434 | – | – |
| CCO/C(O)=C1\C(CSc2ccc(Cl)c(Cl)c2)=NC(C)=C(C#N)C1c1ccccc1C(F)(F)F (stereo not given) | 69 | – | – |
| CC1=C(C#N)C(c2ccccc2C(F)(F)F)C(C(=O)O)=C(C[S+]([O-])c2ccccc2)N1 (stereo not given) | > 1000 | – | – |
| CCOC(=O)C1=C(C)NC(C[S+]([O-])c2ccccc2C)=C(C(=O)OCC)C1c1ccccc1C(F)(F)F (stereo in doubt; 10a) | 160 | – | – |
| CCO/C(O)=C1\C(CSc2ccc(Cl)cc2)=NC(C)=C(C#N)C1c1ccccc1C(F)(F)F (stereo not given) | 100 | – | – |
| CCOC(=O)C1=C(C)N=C(CSc2ccncc2)/C(=C(/O)OCC)C1c1ccccc1C(F)(F)F (stereo not given) | 32.5 | – | – |
| CCOC(=O)C1=C(C)N=C(C[S+]([O-])c2ccccn2)/C(=C(/O)OCC)C1c1ccccc1C(F)(F)F (stereo not given) | 10 | – | – |
| CCO/C(O)=C1\C(CS(=O)(=O)c2ccccc2)=NC(C)=C(C#N)C1c1ccccc1Cl (stereo not given) | 720 | – | – |

Further lines, with some results ahead:

| IC50 [1] [nM] | SMILES | EC25 (Rattus norvegicus [2]) | EC25 (Rattus norvegicus [3]) |
| --- | --- | --- | --- |
| > 1000 | CCO/C(O)=C1\C(C[S+]([O-])c2ccccc2)=NC(C)=C(C#N)C1c1ccccc1OC(F)F (stereo not given) | – | – |
| > 1000 | CCO/C(O)=C1\C(CSc2ccccc2)=NC(C)=C(C#N)C1c1ccccc1 (stereo not given) | – | – |
| > 1000 | CC1=C(C#N)C(c2ccccc2C(F)(F)F)/C(=C(\O)OCC(O)CO)C(CS(=O)(=O)c2ccccc2)=N1 (stereo not given) | – | – |
| > 1000 | CCO/C(O)=C1\C(C[S+]([O-])c2ccccc2F)=NC(C)=C(C#N)C1c1ccccc1C(F)(F)F (stereo not given) | 0.36 µM | 0.93 µM |
| 870 | CCO/C(O)=C1\C(CSc2ccccc2)=NC(C)=C(C#N)C1c1cccc([N+](=O)[O-])c1 (stereo not given) | – | – |
| > 1000 | CCO/C(O)=C1\C(C[S+]([O-])c2ccccc2)=NC(C)=C(C#N)C1c1ccccc1Cl (stereo not given) | 0.54 µM | 0.91 µM |
| > 1000 | CCO/C(O)=C1\C(CSc2ccccc2C)=NC(C)=C(C#N)C1c1ccccc1C(F)(F)F (stereo not given) | – | – |
| > 500 | CCO/C(O)=C1\C(CS(=O)(=O)c2ccccc2Cl)=NC(C)=C(C#N)C1c1ccccc1C(F)(F)F (stereo not given) | 0.35 µM | 0.36 µM |
| 1000 | CO/C(O)=C1\C(CSc2ccccc2)=NC(C)=C(C#N)C1c1ccccc1C(F)(F)F (stereo not given) | – | – |
| 1410 | CCO/C(O)=C1\C(CS(=O)(=O)c2ccncc2)=NC(C)=C(C#N)C1c1ccccc1C (stereo not given) | – | – |
| 713 | CCO/C(O)=C1\C(CS(=O)(=O)c2ccncc2)=NC(C)=C(C#N)C1c1ccccc1Cl (stereo not given) | – | – |
| > 1000 | CCO/C(O)=C1\C(C[S+]([O-])c2ccccc2)=NC(C)=C(C#N)C1c1ccccn1 (stereo not given) | – | – |
| > 1000 | CCCCc1ccc(S(=O)(=O)CC2=NC(C)=C(C#N)C(c3ccccc3C(F)(F)F)/C2=C(\O)OCC)c(C)c1 (stereo not given) | – | – |
| > 1000 | CCO/C(O)=C1\C(CSc2ccccc2Cl)=NC(C)=C(C#N)C1c1ccccc1C(F)(F)F (stereo not given) | – | – |
| 2800 | CCOC(=O)C1=C(C[S+]([O-])c2ccccc2)NC(C)=C(C#N)C1c1ccccc1C(F)(F)F (stereo in doubt; 29b) | 1.3 µM | 0.17 µM |
| 1000 | CC1=C(C#N)C(c2ccccc2C(F)(F)F)/C(=C(\O)OCCC#N)C(CSc2ccccc2)=N1 (stereo not given) | – | – |

| IC50 [1] [nM] | SMILES | EC25 (Rattus norvegicus [2]) | EC25 (Rattus norvegicus [3]) |
| --- | --- | --- | --- |
| 1000 | CCOC(=O)C1=C(CSc2ccccc2)N(CCN(CC)CC)C(C)=C(C#N)C1c1ccccc1C(F)(F)F (stereo not given) | – | – |
| > 1000 | CCOC(=O)C1=C(C[S+]([O-])c2ccccc2)NC(C)=C(C#N)C1c1cccc([N+](=O)[O-])c1 (stereo in doubt; 32b) | – | 3 µM |
| 366 | CCO/C(O)=C1\C(CSc2ccncc2)=NC(C)=C(C#N)C1c1ccccc1Cl (stereo not given) | – | – |
| 1354 | CCO/C(O)=C1\C(CSc2ccccc2)=NC(C)=C(C#N)C1c1ccco1 (stereo not given) | – | – |
| > 1000 | CCO/C(O)=C1\C(CSc2ccccn2)=NC(C)=C(C#N)C1c1ccccc1C(F)(F)F (stereo not given) | – | – |
| 51 | CCOC(=O)C1=C(C)N=C(CSc2ccccn2)/C(=C(/O)OCC)C1c1ccccc1C(F)(F)F (stereo not given) | – | – |
| 27 | CCOC(=O)C1=C(C)N=C(C[S+]([O-])c2ccccc2)/C(=C(/O)OCC)C1c1ccccc1C(F)(F)F (stereo not given) | – | – |
| 254 | CCO/C(O)=C1\C(CS(=O)(=O)c2ccccc2)=NC(C)=C(C#N)C1c1ccco1 (stereo not given) | – | – |
| 18 | CCOC(=O)C1=C(C)N=C(C[S+]([O-])c2ccc(OC)cc2)/C(=C(/O)OCC)C1c1ccccc1C(F)(F)F (stereo in doubt; 8b) | – | – |
| 681 | CCO/C(O)=C1\C(C[S+]([O-])c2ccc(Cl)c(Cl)c2)=NC(C)=C(C#N)C1c1ccccc1C(F)(F)F (stereo not given) | – | – |
| > 1000 | CCOC(=O)C1=C(C)N=C(C[S+]([O-])c2ccccc2)/C(=C(/O)OCC)C1c1cccnc1 (stereo not given) | – | – |
| > 1000 | CCO/C(O)=C1\C(CS(=O)(=O)c2ccccc2)=NC(C)=C(C#N)C1c1ccccn1 (stereo not given) | – | – |
| > 1000 | CCO/C(O)=C1\C(CS(=O)(=O)c2ccccc2)=NC(C)=C(C#N)C1c1cccnc1 (stereo not given) | – | – |
| > 1000 | CC1=C(C#N)C(c2ccccc2C(F)(F)F)C(C(=O)O)=C(CSc2ccccc2)N1 (stereo not given) | – | – |
| 450 | CCO/C(O)=C1\C(CSc2ccccc2)=NC(C)=C(C#N)C1c1ccccc1C(F)(F)F (stereo not given) | – | – |
| 170 | CCOC(=O)C1=C(C)NC(C[S+]([O-])c2ccccc2C)=C(C(=O)OCC)C1c1ccccc1C(F)(F)F (stereo in doubt; 10b) | – | – |
